According to ChEMBL document CHEMBL1123247, “Nucleoside conjugates. 7. Synthesis and antitumor activity of 1-beta-D-arabinofuranosylcytosine conjugates of ether lipids” (J Med Chem, 1986):
Where “and” joins values, the source holds several entries; their conditions need not be identical. Identical values can stand only once.

Tests used:
[1] = system: L1210; assay: Antitumor activity was determined against the ip implanted L1210 leukemia in mice by 45-day survivors in mice at 32 and 66 mg/kg (treatment of 1-5qd schedule) dosage; type: functional, Mus musculus; conditions: route intraperitoneal
How it was run: (§1)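 DBA/2J mice in groups of 6 (wt 23-28 g) were inoculated ip with 1×10^6 L1210 cells on day 0. Dosing was ip from 24 h, in 0.9% NaCl with 0.5% Tween-80 (conjugates sonicated), across a range of doses. Mice were observed daily until death or 45 days. Median T/C was computed from survivors per NCI protocols, and ILS = (T/C − 1)×100.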

[2] = system: L1210; assay: Antitumor activity was determined against the ip implanted L1210 leukemia in mice by change in […] at 128 and 262 mg/kg (treatment of 1qd schedule) dosage; type: functional, Mus musculus; conditions: route intraperitoneal
How it was run: (§2)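 DBA/2J mice, 6 per group (wt 23-28 g), inoculated ip with 1×10^6 L1210 cells on day 0. Treatment was given ip in 0.9% NaCl with 0.5% Tween-80, starting 24 h later. Weight change was taken on day 8. Mice were observed daily until death or 45 days. Median survival T/C and %ILS = (T/C − 1) × 100 came from survivors per NCI protocols, and 45-day survivors were counted.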

[3] = system: L1210; assay: Antitumor activity was determined against the ip implanted L1210 leukemia in mice by change in […] at 32 and 66 mg/kg (treatment of 1-5qd schedule) dosage; type: functional, Mus musculus; conditions: route intraperitoneal; how it was run: as §2
[4] = system: L1210; assay: Antitumor activity against the ip implanted L1210 leukemia in mice expressed as optimal dose (1-5qd treatment schedule) required to produce greatest increase in life span was determined; type: functional, Mus musculus
How it was run: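 DBA/2J mice, groups of 6 (23-28 g), were inoculated ip with 1 × 10^6 L1210 cells on day 0. Dosing was ip from 24 h, in 0.9% NaCl with 0.5% Tween-80 (sonicated solution or suspension). Mice were observed daily until death or day 45. Median survival T/C followed NCI protocols, and ILS = (T/C − 1) × 100. Active range means doses giving ILS ≥25%; optimal dose means greatest ILS.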

[5] = system: L1210; assay: Antitumor activity was determined against the ip implanted L1210 leukemia in mice by percent increase in life span at 128 and 262 mg/kg (treatment of 1qd schedule) dosage; type: functional, Mus musculus; conditions: route intraperitoneal; how it was run: as §1
[6] = system: L1210; assay: Antitumor activity was determined against the ip implanted L1210 leukemia in mice by range in survival days at 128 and 262 mg/kg (treatment of 1qd schedule) dosage; Range is 7-8; type: functional, Mus musculus; conditions: route intraperitoneal
How it was run: (§3)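 DBA/2J mice, 23-28 g, in groups of 6, were inoculated ip with 1×10^6 L1210 cells on day 0. Dosing was ip starting 24 h later on the stated daily schedules. Conjugates were given as sonicated solutions and reference prodrugs as suspensions in 0.9% NaCl with 0.5% Tween-80. Mice were observed daily until death or 45 days. Median survival T/C was calculated from survivors per NCI protocols.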

[7] = system: L1210; assay: Antitumor activity was determined against the ip implanted L1210 leukemia in mice by median survival time at 128 and 262 mg/kg (treatment of 1qd schedule) dosage; 8.0/8.0; conditions: route intraperitoneal
[8] = system: L1210; assay: Antitumor activity was determined against the ip implanted L1210 leukemia in mice by 45-day survivors in mice at 128 and 262 mg/kg (treatment of 1qd schedule) dosage; type: functional, Mus musculus; conditions: route intraperitoneal; how it was run: as §1
[9] = system: L1210; assay: Antitumor activity was determined against the ip implanted L1210 leukemia in mice by percent increase in life span at 32 and 66 mg/kg (treatment of 1-5qd schedule) dosage; type: functional, Mus musculus; conditions: route intraperitoneal; how it was run: as §1
[10] = system: L1210; assay: Antitumor activity was determined against the ip implanted L1210 leukemia in mice by range in survival days at 32 and 66 mg/kg (treatment of 1-5qd schedule) dosage; Range is 10-12; type: functional, Mus musculus; conditions: route intraperitoneal; how it was run: as §3
[11] = system: L1210; assay: Antitumor activity was determined against the ip implanted L1210 leukemia in mice by percent median survival rate (treated/control) at 32 and 66 mg/kg (treatment of 1-5qd schedule) dosage; Range is 11.0/8.0; type: functional, Mus musculus; conditions: route intraperitoneal; how it was run: as §3
[12] = system: P388; assay: Antitumor activity was determined against the ip implanted P388 leukemia in mice by percent increase in life span at 300 mg/kg (1 qd treatment schedule) dosage; type: functional, Mus musculus; conditions: route intraperitoneal
How it was run: (§4)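 DBA/2J mice, 23-33 g, in groups of 6, were inoculated ip with 1×10^6 P388 cells on day 0. Dosing was ip from 24 h on the stated schedules, in 0.9% NaCl with 0.5% Tween-80 (sonicated solution or suspension). Survival was followed daily until death or 45 days. Median T/C was calculated from survivors per NCI protocols, with ILS = (T/C − 1) × 100.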

[13] = system: P388; assay: Antitumor activity was determined against the ip implanted P388 leukemia in mice by change in […] at 300 mg/kg (1 qd treatment schedule) dosage; type: functional, Mus musculus; conditions: route intraperitoneal
How it was run: (§5)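 P388 leukemia, 1×10^6 cells implanted ip on day 0 into DBA/2J mice, groups of 6 (wt 23-33 g). Dosing ip started 24 h post-inoculation, vehicle 0.9% NaCl containing 0.5% Tween-80. Animals were observed daily until death or 45 days. Outputs were weight change, median survival T/C from survivors per NCI protocols, and %ILS = (T/C − 1) × 100.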

[14] = system: P388; assay: Antitumor activity was determined against the ip implanted P388 leukemia in mice by 45-day survivors in mice at 300 mg/kg (1 qd treatment schedule) dosage; type: functional, Mus musculus; conditions: route intraperitoneal; how it was run: as §4
[15] = system: P388; assay: Antitumor activity was determined against the ip implanted P388 leukemia in mice by percent increase in life span at 60 mg/kg (1-5qd treatment schedule) dosage; type: functional, Mus musculus; conditions: route intraperitoneal; how it was run: as §4
[16] = system: P388; assay: Antitumor activity was determined against the ip implanted P388 leukemia in mice by change in […] at 60 mg/kg (1-5qd treatment schedule) dosage; type: functional, Mus musculus; conditions: route intraperitoneal; how it was run: as §5
[17] = system: P388; assay: Antitumor activity against the ip implanted P388 leukemia in mice expressed as optimal dose (1 qd treatment schedule) required to produce greatest increase in life span was determined; type: functional, Mus musculus
How it was run: (§6)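 P388 leukemia: 1 × 10^6 cells were given ip on day 0 to DBA/2J mice, groups of 6 (23-33 g). Treatment was ip from 24 h after inoculation, vehicle 0.9% NaCl with 0.5% Tween-80. Mice were observed daily until death or 45 days. Median survival T/C was calculated from survivors per NCI protocols, and ILS = (T/C − 1) × 100. Active range means doses giving ILS ≥25%; optimal dose means greatest ILS.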

[18] = system: P388; assay: Antitumor activity was determined against the ip implanted P388 leukemia in mice by range in survival days at 300 mg/kg (1 qd treatment schedule) dosage; Range is 39->45; type: functional, Mus musculus; conditions: route intraperitoneal
[19] = system: P388; assay: Antitumor activity against ip implanted P388 leukemia in mice expressed as active dose range (1-5qd treatment schedule) required to produce increase in life span by >25% was determined; Range is 40-80; type: functional, Mus musculus; how it was run: as §6
[20] = system: P388; assay: Antitumor activity against the ip implanted P388 leukemia in mice expressed as optimal dose (1-5qd treatment schedule) required to produce greatest increase in life span was determined; type: functional, Mus musculus; parameters: unit: mg/kg; how it was run: as §6
[21] = system: P388; assay: Antitumor activity against ip implanted P388 leukemia in mice expressed as active dose range (1 qd treatment schedule) required to produce increase in life span by >25% was determined; Range is 200-400; type: functional, Mus musculus; how it was run: as §6
[22] = system: P388; assay: Antitumor activity was determined against the ip implanted P388 leukemia in mice by percent median survival rate (treated/control) at 60 mg/kg (1-5qd treatment schedule) dosage; >45.0/11.5; type: functional, Mus musculus; conditions: route intraperitoneal
[23] = system: P388; assay: Antitumor activity was determined against the ip implanted P388 leukemia in mice by percent median survival rate (treated/control) at 300 mg/kg (1 qd treatment schedule) dosage; >45.0/11.0; type: functional, Mus musculus; conditions: route intraperitoneal
[24] = system: P388; assay: Antitumor activity against the ip implanted P388 leukemia in mice expressed as optimal dose (1,5,9qd treatment schedule) required to produce greatest increase in life span was determined; type: functional, Mus musculus; parameters: unit: mg/kg; how it was run: as §6
[25] = system: P388; assay: Antitumor activity was determined against the ip implanted P388 leukemia in mice by percent increase in life span at 133 mg/kg (treatment of 1,5,9qd schedule) dosage; type: functional, Mus musculus; conditions: route intraperitoneal; how it was run: as §4
[26] = system: P388; assay: Antitumor activity was determined against the ip implanted P388 leukemia in mice by percent median survival rate (treated/control) at 133 mg/kg (treatment of 1,5,9qd schedule) dosage; >45.0/11.5; type: functional, Mus musculus; conditions: route intraperitoneal
[27] = system: P388; assay: Antitumor activity was determined against the ip implanted P388 leukemia in mice by 45-day survivors in mice at 133 mg/kg (treatment of 1,5,9qd schedule) dosage; type: functional, Mus musculus; conditions: route intraperitoneal; how it was run: as §4
[28] = system: P388; assay: Antitumor activity was determined against the ip implanted P388 leukemia in mice by 45-day survivors in mice at 60 mg/kg (1-5qd treatment schedule) dosage; type: functional, Mus musculus; conditions: route intraperitoneal; how it was run: as §4
[29] = system: P388; assay: Antitumor activity was determined against the ip implanted P388 leukemia in mice by change in […] at 133 mg/kg (treatment of 1,5,9qd schedule) dosage; type: functional, Mus musculus; conditions: route intraperitoneal; how it was run: as §5
[30] = system: P388; assay: Antitumor activity against ip implanted P388 leukemia in mice expressed as active dose range (1,5,9qd treatment schedule) required to produce increase in life span by >25% was determined; Range is 100-167; type: functional, Mus musculus; how it was run: as §6

## CCCCCCCCCCCCCCCCCCOCC(COP(=O)(O)O)OC(=O)CCCCCCCCCCCCCCC.Nc1ccn([C@@H]2O[C@H](COP(=O)(O)O)[C@@H](O)[C@@H]2O)c(=O)n1 (racemic)
[1]
  Survivors: 0
[2]
  Weight change: 3.2 g mouse-1
[3]
  Weight change: 3.5 g mouse-1
[4]
  Optimal dose: 32 mg and 66 mg
[5]
  ILS: 0
[6]
  Range: 7
[7]
  median survival time: 8 days
[8]
  Survivors: 0
[9]
  ILS: 38
[10]
  Range: 10
[11]
  median survival time: 11 days

## CCCCCCCCCCCCCCCC(=O)OCC(COP(=O)(O)OP(=O)(O)OC[C@H]1O[C@@H](n2ccc(N)nc2=O)[C@@H](O)[C@@H]1O)OC(=O)CCCCCCCCCCCCCCC (mixture of isomers)
[12]
  ILS: >309
[13]
  Weight change: -1.7 g mouse-1
[14]
  Survivors: 4
[15]
  ILS: >291
[16]
  Weight change: -3.27 g mouse-1
[17]
  Optimal dose: 300 mg/kg/day
[18]
  Range: 39
[19]
  Active dose range: 40 mg/kg/day
[20]
  Optimal dose: 60 mg
[21]
  Active dose range: 200 mg/kg/day
[22]
  T/C: >45%
[23]
  T/C: >45%
[24]
  Optimal dose: 133 mg
[25]
  ILS: >291
[26]
  T/C: >45%
[27]
  Survivors: 6
[28]
  Survivors: 6
[29]
  Weight change: 0.37 g mouse-1
[30]
  Active dose range: 100 mg/kg/day
